# How the values were obtained:
# Format in all cases: functional
# [1] = system: Rattus norvegicus; test: Compound was tested for the inhibition of rat reversed passive Arthus pleurisy after peroral administration of 100 mg/kg dose at 0.42 mL of exudate volume with 0.52 mL of control (injected intrapleurally); conditions: route oral
# How it was run: (§1)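 Male Wistar rats (about 250 g) were given compound orally before the antiserum. Under ether anesthesia, 0.2 mL rabbit anti-egg albumin antiserum was injected intrapleurally. After 30 min, egg albumin (15 mg/100 g body weight in 0.1 mL saline) was given iv. Rats were killed 4.5 h later and the thoracic cavity was rinsed with 5 mL saline. Exudate volume and infiltrated cell number were measured, with inhibition % versus controls as mean ± SEM.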
# [2] = system: Rattus norvegicus; test: Inhibition of carrageenan-induced rat's paw edema (CPE) after peroral administration of 100 mg/kg dose.; conditions: route oral
# How it was run: (§2)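 Male Wistar rats (about 150 g) were dosed orally with compound suspended in 5% arabic gum, 1 h before a subplantar hind-paw injection of 0.1 mL saline. The irritant was 1% zymosan for 33 or 1% λ-carrageenin for 34. Paw volume was measured by plethysmograph before dosing and at 4 h (zymosan) or 3 h (carrageenin). Swelling is relative to initial volume, as mean ± SEM. % inhibition is versus the control group's mean swelling.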
# [3] = system: Rattus norvegicus; test: Antiinflammatory activity on Zymosan-induced rat's paw edema(ZPE) after peroral administration of 100 mg/kg dose with control swelling of 72.9%; conditions: route oral
# How it was run: (§3)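 Male Wistar rats weighing about 150 g were dosed orally with compound suspended in 5% arabic gum. 1 h later, 1% zymosan in 0.1 mL saline was injected subplantarly into the hind paw. Paw volume was measured by plethysmograph before dosing and 4 h after zymosan, with edema as the volume difference. Inhibition % was derived from mean swelling versus the control group.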
# [4] = system: Rattus norvegicus; test: Antiinflammatory activity on Carrageenan rat's paw edema(CPE) after peroral administration of 100 mg/kg dose with control swelling of 64.2%; conditions: route oral
# [5] = system: Rattus norvegicus; test: Compound was tested for the inhibition of rat reversed passive Arthus pleurisy after peroral administration of 100 mg/kg dose at 2.23*10e6 no of cells with 2.28*10er cells of control; conditions: route oral; how it was run: as §1
# [6] = system: Rattus norvegicus; test: Inhibition of Zymosan-induced rat's paw edema(ZPE) after peroral administration of 100 mg/kg dose.; conditions: route oral; how it was run: as §2
# [7] = system: Rattus norvegicus; test: Antiinflammatory activity on Zymosan-induced rat's paw edema(ZPE) after peroral administration of 100 mg/kg dose with control swelling of 71.7%; conditions: route oral; how it was run: as §3
# [8] = system: Rattus norvegicus; test: Compound was tested for the inhibition of rat reversed passive Arthus pleurisy after peroral administration of 100 mg/kg dose at 0.37 mL of exudate volume with 0.46 mL of control (injected intrapleurally); conditions: route oral; how it was run: as §1
# [9] = system: Rattus norvegicus; test: Compound was tested for the inhibition of rat reversed passive Arthus pleurisy after peroral administration of 100 mg/kg dose at 1.59+/-0.13*10e6 no of cells with 2.17*10e6 cells of control; conditions: route oral; how it was run: as §1
# [10] = system: Rattus norvegicus; test: Compound was tested for the inhibition of rat reversed passive Arthus pleurisy after peroral administration of 100 mg/kg dose at 4.35*10e6 no of cells with 3.62*10e6 cells of control; conditions: route oral
# How it was run: (§4)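 Male Wistar rats (about 250 g) under ether received 0.2 mL rabbit anti-egg-albumin antiserum intrapleurally. Thirty min later they got 15 mg EA/100 g body weight in 0.1 mL saline iv. Compounds were given orally beforehand. Rats were killed 4.5 h after induction and the thoracic cavity rinsed with 5 mL saline. Exudate volume and infiltrated cell count were read as mean ± SE. % inhibition is versus control.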
# [11] = system: Rattus norvegicus; test: Compound was tested for the inhibition of rat reversed passive Arthus pleurisy after peroral administration of 100 mg/kg dose at 0.94 mL of exudate volume with 0.86 mL of control (injected intrapleurally); conditions: route oral; how it was run: as §1
# [12] = system: Rattus norvegicus; test: Compound was tested for the inhibition of rat reversed passive Arthus pleurisy after peroral administration of 100 mg/kg dose at 0.65 mL of exudate volume with 0.84 mL of control (injected intrapleurally); conditions: route oral; how it was run: as §1
# [13] = system: Rattus norvegicus; test: Antiinflammatory activity on Zymosan-induced rat's paw edema(ZPE) after peroral administration of 100 mg/kg dose with control swelling of 62.8%; conditions: route oral; how it was run: as §3
# [14] = system: Rattus norvegicus; test: Antiinflammatory activity on Carrageenan rat's paw edema(CPE) after peroral administration of 100 mg/kg dose with control swelling of 68.1%; conditions: route oral
# [15] = system: Rattus norvegicus; test: Compound was tested for the inhibition of rat reversed passive Arthus pleurisy after peroral administration of 100 mg/kg dose at 4.66*10e6 no of cells with 5.72*10e6 cells of control; conditions: route oral; how it was run: as §4
# [16] = system: Rattus norvegicus; test: Antiinflammatory activity on Carrageenan rat's paw edema(CPE) after peroral administration of 3 mg/kg dose with control swelling of 75.8%; conditions: route oral
# [17] = system: Rattus norvegicus; test: Antiinflammatory activity on Zymosan-induced rat's paw edema(ZPE) after peroral administration of 10 mg/kg dose with control swelling of 55.1%; conditions: route oral; how it was run: as §3
# [18] = system: Rattus norvegicus; test: Compound was tested for the inhibition of arachidonic acid-induced rat's paw edema(APE) after peroral administration of 10 mg/kg dose with control swelling of 51.6%; conditions: route oral
# How it was run: (§5)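 Test: arachidonic acid paw edema in male Wistar rats of about 150 g. Oral dosing in 5% arabic gum came 1 h before subplantar injection of 1% arachidonic acid sodium salt in 0.1 mL saline into the hind paw. Plethysmograph paw volume was read before dosing and 1 h post-irritant, and edema = volume difference. % inhibition was taken from mean swelling against controls.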
# [19] = system: Rattus norvegicus; test: Compound was tested for the inhibition of arachidonic acid-induced rat's paw edema(APE) after peroral administration of 10 mg/kg dose; conditions: route oral; how it was run: as §5
# [20] = system: Rattus norvegicus; test: Compound was tested for the inhibition of Carrageenan rat's paw edema(CPE) after peroral administration of 3 mg/kg dose; conditions: route oral
# [21] = system: Rattus norvegicus; test: Antiinflammatory activity on Zymosan-induced rat's paw edema(ZPE) after peroral administration of 100 mg/kg dose with control swelling of 55.1%; conditions: route oral; how it was run: as §3
# [22] = system: Rattus norvegicus; test: Compound was tested for the inhibition of Zymosan-induced rat's paw edema(ZPE) after peroral administration of 10 mg/kg dose; conditions: po; how it was run: as §3
# [23] = system: Rattus norvegicus; test: Compound was tested for the inhibition of Zymosan-induced rat's paw edema(ZPE) after peroral administration of 3 mg/kg dose; conditions: route oral; how it was run: as §3
# [24] = system: Rattus norvegicus; test: Antiinflammatory activity on Zymosan-induced rat's paw edema(ZPE) after peroral administration of 3 mg/kg dose with control swelling of 55.1%; conditions: route oral; how it was run: as §3
# [25] = system: Rattus norvegicus; test: Compound was tested for the inhibition of Carrageenan rat's paw edema(CPE) after peroral administration of 10 mg/kg dose; conditions: Rattus norvegicus, po
# [26] = system: Rattus norvegicus; test: Compound was tested for the inhibition of Zymosan-induced rat's paw edema(ZPE) after peroral administration of 30 mg/kg dose; conditions: route oral; how it was run: as §3
# [27] = system: Rattus norvegicus; test: Antiinflammatory activity on Carrageenan rat's paw edema(CPE) after peroral administration of 10 mg/kg dose with control swelling of 75.8%; conditions: route oral
structure (smiles),measurement,setting,value
CNC(=O)c1c(O)c2cccnc2n(-c2ccccc2)c1=O,inhibition in vivo at 100 mg/kg,[1],22.3%
same,inhibition in vivo at 100 mg/kg,[2],21%
same,Swelling,[3],65.9%
same,Swelling,[4],50.7%
same,inhibition in vivo at 100 mg/kg,[5],3.2%
same,inhibition in vivo at 100 mg/kg,[6],9.6%
O=C(Nc1cnccn1)c1c(O)c2cccnc2n(-c2ccccc2)c1=O,inhibition in vivo at 100 mg/kg,[2],21.2%
same,Swelling,[7],50.5%
same,inhibition in vivo at 100 mg/kg,[8],24.3%
same,inhibition in vivo at 100 mg/kg,[9],26.7%
same,Swelling,[4],50.6%
same,inhibition in vivo at 100 mg/kg,[6],29.6%
CN(C)CCNC(=O)c1c(O)c2cccnc2n(-c2ccccc2)c1=O,inhibition in vivo at 100 mg/kg,[2],18.4%
same,Swelling,[7],55.5%
same,inhibition in vivo at 100 mg/kg,[10],-16.6%
same,inhibition in vivo at 100 mg/kg,[11],-10.4%
same,Swelling,[4],52.4%
same,inhibition in vivo at 100 mg/kg,[6],22.6%
Cc1ccc(NC(=O)c2c(O)c3cccnc3n(-c3ccccc3)c2=O)cc1,inhibition in vivo at 100 mg/kg,[12],22.4%
same,inhibition in vivo at 100 mg/kg,[2],2.2%
same,Swelling,[13],65%
same,Swelling,[14],66.6%
same,inhibition in vivo at 100 mg/kg,[15],21.5%
same,inhibition in vivo at 100 mg/kg,[6],-3.5%
O=C(Nc1ccccn1)c1c(O)c2cccnc2n(-c2ccccc2)c1=O,inhibition in vivo at 100 mg/kg,[2],14.6%
same,Swelling,[7],81.4%
same,Swelling,[4],54.8%
same,inhibition in vivo at 100 mg/kg,[6],-13.5%
CN1C(C(=O)Nc2ccccn2)=C(O)c2ccccc2S1(=O)=O [PIROXICAM],Swelling,[16],34.4%
same,Swelling,[17],61.7%
same,Swelling,[18],42.7%
same,inhibition in vivo at 10 mg/kg,[19],17.2%
same,inhibition in vivo at 3 mg/kg,[20],54.6%
same,Swelling,[21],50.3%
same,inhibition in vivo at 10 mg/kg,[22],9.4%
same,inhibition in vivo at 3 mg/kg,[23],2.2%
same,Swelling,[24],53.9%
same,inhibition in vivo at 10 mg/kg,[25],66%
same,inhibition in vivo at 30 mg/kg,[26],8.7%
same,Swelling,[27],25.8%

# — ChEMBL document CHEMBL1126267, “A novel synthesis and potent antiinflammatory activity of 4-hydroxy-2(1H)-oxo-1-phenyl-1,8-naphthyridine-3-carboxamides” (1992)
